Target: T1, Macrophage migration inhibitory factor (Homo sapiens, UniProt P14174)
T1 sequence (P14174 whole entry): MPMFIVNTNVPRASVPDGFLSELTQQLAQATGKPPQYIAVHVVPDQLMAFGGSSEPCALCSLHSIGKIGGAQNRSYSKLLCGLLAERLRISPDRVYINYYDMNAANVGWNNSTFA
Assay: Inhibition of MIF-mediated dopachrome tautomerase activity
Details: not given
Summary of the method: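 l-Dopachrome methyl ester substrate (2.4 mm prepared stock, from sodium periodate oxidation of l-3,4-dihydroxyphenylalanine methyl ester) added to recombinant MIF (50 nm) in 50 mm potassium phosphate, pH 6, 0.5 mm EDTA at room temperature.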

Row | IC50 [µM] | Structure (SMILES)
1 | 14.5 | CCCCC(=O)O/N=C/c1ccc(O)cc1
2 | 11 | O=C(O/N=C/c1ccc(O)cc1)C1CCC1
3 | 7 | CC(C)CC(=O)O/N=C/c1ccc(O)cc1
4 | 7 | CC(C)(C)CC(=O)O/N=C/c1ccc(O)cc1
5 | 3 | O=C(CCC1CCCCC1)O/N=C/c1ccc(O)cc1

Continued, compound first:

Row | Structure (SMILES) | IC50 [µM]
6 | CC(C)(C)C(=O)O/N=C/c1ccc(O)cc1 | 113
7 | O=C(O/N=C/c1ccc(O)cc1)C1CC=CCC1 (stereo not drawn) | 3.4
8 | O=C(O/N=C/c1ccc(O)cc1)C1CCCC1 | 4
9 | O=C(O/N=C/c1ccc(O)cc1)c1ccccc1 | 7
10 | CC(C)C(=O)O/N=C/c1ccc(O)cc1 | 25
11 | CC(=O)O/N=C/c1ccc(O)cc1 | 147

Tested on: Mus musculus
Assay: Increase in survival rate in cecal ligation and puncture-induced peritonitis mouse model administered twice a day after 24 hrs of sepsis induction at 3.5 mg/kg, ip for 3 days
Format: functional
Details: route intraperitoneal
Summary of the method: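 Mice anaesthetised with ketamine 100 mg/kg plus xylazine 8 mg/kg im. Cecum ligated below the ileocecal valve and punctured once with a 22-gauge needle. Post-surgery: Premaxin 0.5 mg/kg sc and saline 20 ml/kg sc. Dosing ip in 20% aqueous DMSO vehicle began 24 h post-CLP, twice daily for 3 days. n = 13 per group; survival followed 2 weeks.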

Row | Structure (SMILES) | survival at 3.5 mg/kg [%]
12 | O=C(O/N=C/c1ccc(O)cc1)C1CCCCC1 | 70

Target: Transcription factor p65 (Mus musculus) (UniProt Q04207)
Assay: Inhibition of NF-kappaB activation in LPS-induced mouse RAW264.7 cells by electrophoretic mobility shift assay
Details: not given

Transcription factor p65 (Mus musculus), sequence (Q04207 whole entry, looked up): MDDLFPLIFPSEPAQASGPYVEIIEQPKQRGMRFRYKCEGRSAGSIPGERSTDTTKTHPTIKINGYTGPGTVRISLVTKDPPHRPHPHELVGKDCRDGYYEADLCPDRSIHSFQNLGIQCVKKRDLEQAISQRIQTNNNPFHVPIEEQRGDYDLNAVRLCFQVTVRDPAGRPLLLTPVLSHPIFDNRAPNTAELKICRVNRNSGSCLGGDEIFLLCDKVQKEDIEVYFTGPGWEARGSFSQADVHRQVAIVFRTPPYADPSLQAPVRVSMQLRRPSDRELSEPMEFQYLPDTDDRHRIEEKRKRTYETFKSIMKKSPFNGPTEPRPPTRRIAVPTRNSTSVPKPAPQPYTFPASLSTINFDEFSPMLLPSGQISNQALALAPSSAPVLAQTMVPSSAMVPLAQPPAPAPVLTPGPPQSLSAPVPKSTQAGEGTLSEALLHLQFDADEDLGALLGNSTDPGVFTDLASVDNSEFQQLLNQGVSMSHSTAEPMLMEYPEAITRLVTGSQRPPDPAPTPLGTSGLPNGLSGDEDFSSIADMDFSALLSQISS

Row | Structure (SMILES) | Activity
13 | O=C(O/N=C/c1ccc(O)cc1)C1CCCCC1 | Dose-dependent effect

From ChEMBL document CHEMBL1142228, “Alternative chemical modifications reverse the binding orientation of a pharmacophore scaffold in the active site of macrophage migration inhibitory factor” (J Biol Chem, 2007)
